Source: publication PMC9898131 (Nature chemical biology, 2022)

Molecular target: COQ8A^NΔ250 (Homo sapiens, UniProt Q8NI60)
Test: Differential scanning fluorimetry
Assay type: binding
Settings: 100 μM inhibitor, 10 μM COQ8A^NΔ250
How it was run: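 Recombinant COQ8A^NΔ250 purified on cobalt IMAC resin, exchanged into 20 mM HEPES pH 7.2, 300 mM NaCl, 10% glycerol, 5 mM BME. They were spun briefly, then kept 10 min at room temperature in the dark before melting.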

Chain of COQ8A^NΔ250 (Q8NI60 251-647 limits assumed, stated change not applied): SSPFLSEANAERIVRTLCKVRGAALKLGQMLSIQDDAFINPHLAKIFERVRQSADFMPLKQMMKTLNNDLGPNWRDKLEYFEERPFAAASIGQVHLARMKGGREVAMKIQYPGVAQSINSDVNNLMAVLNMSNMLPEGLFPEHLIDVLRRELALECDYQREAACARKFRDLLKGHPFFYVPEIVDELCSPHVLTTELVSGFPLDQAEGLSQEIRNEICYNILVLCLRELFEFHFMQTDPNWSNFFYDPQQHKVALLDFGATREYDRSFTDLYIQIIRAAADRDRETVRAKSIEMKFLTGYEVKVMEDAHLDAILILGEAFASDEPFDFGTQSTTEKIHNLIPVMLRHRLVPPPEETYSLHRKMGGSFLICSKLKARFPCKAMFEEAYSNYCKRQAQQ

COQ8A melting temperature increase (ΔTm): weak-binding control
SMILES: C#Cc1cccc(Nc2ncnc3cc(OCCOC)c(OCCOC)cc23)c1 [erlotinib]
